From the M2OR odorant receptor database

Tests used:
Settings in all cases: stereoisomer not certain
UniProt A2ATE5 = biological target: T1, UniProt A2ATE5
T1 sequence (whole entry): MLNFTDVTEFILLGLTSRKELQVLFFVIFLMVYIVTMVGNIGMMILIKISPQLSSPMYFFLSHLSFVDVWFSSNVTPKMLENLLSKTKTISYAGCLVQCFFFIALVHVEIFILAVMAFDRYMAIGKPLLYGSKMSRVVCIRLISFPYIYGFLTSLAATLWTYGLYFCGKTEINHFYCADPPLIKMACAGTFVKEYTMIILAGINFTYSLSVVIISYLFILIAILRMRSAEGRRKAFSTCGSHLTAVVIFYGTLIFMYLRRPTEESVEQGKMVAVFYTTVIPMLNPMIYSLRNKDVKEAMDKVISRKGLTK
Summary of the method: (§1)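 Assay methods differ from source to source, frequently being transient luciferase assays in mammalian cell lines. For each receptor–molecule pair, the label responsive (active) applies when the original authors judged the measured signal statistically different from baseline, and non-responsive (inactive) applies otherwise.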

UniProt A2AVB0 = biological target: T2, UniProt A2AVB0
T2 sequence (whole entry): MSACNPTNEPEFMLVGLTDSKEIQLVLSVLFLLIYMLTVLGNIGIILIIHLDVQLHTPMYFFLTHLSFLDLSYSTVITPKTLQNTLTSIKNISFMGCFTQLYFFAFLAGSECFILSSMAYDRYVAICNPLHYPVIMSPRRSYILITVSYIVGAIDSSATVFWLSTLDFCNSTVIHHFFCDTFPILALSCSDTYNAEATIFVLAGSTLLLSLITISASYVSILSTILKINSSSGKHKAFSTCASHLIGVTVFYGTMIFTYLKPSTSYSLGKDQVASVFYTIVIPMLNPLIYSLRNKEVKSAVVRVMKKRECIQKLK
Summary of the method: as §1

UniProt E9PVX1 = biological target: T3, UniProt E9PVX1
T3 sequence (whole entry): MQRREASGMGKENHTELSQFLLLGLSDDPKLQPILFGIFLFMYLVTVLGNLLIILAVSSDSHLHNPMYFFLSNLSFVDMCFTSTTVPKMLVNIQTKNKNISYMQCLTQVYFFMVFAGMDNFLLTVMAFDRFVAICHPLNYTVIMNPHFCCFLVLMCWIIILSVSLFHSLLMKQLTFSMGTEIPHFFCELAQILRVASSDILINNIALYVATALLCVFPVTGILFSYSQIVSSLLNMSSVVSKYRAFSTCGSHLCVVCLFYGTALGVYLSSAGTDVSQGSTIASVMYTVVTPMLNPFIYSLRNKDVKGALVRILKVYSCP
Summary of the method: as §1

UniProt E9PX47 = biological target: T4, UniProt E9PX47
T4 sequence (whole entry): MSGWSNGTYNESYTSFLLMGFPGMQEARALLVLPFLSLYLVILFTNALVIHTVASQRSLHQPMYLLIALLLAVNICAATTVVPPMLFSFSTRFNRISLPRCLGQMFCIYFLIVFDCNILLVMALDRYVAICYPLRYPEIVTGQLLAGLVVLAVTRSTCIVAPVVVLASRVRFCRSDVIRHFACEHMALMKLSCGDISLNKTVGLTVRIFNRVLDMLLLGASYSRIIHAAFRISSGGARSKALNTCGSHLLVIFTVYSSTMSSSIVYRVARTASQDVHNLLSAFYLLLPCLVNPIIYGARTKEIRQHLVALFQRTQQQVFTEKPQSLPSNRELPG
Summary of the method: as §1

UniProt E9PXN3 = biological target: T5, UniProt E9PXN3
T5 sequence (whole entry): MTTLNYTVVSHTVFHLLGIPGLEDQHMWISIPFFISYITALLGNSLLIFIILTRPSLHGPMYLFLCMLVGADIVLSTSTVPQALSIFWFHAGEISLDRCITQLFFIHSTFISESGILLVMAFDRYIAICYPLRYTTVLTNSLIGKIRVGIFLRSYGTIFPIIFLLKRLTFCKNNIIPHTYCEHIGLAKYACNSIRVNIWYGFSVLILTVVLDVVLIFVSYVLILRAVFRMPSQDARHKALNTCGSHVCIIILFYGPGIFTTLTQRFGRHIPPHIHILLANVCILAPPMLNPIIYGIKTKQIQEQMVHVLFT
Summary of the method: as §1

UniProt E9PZ66 = biological target: T6, UniProt E9PZ66
T6 sequence (whole entry): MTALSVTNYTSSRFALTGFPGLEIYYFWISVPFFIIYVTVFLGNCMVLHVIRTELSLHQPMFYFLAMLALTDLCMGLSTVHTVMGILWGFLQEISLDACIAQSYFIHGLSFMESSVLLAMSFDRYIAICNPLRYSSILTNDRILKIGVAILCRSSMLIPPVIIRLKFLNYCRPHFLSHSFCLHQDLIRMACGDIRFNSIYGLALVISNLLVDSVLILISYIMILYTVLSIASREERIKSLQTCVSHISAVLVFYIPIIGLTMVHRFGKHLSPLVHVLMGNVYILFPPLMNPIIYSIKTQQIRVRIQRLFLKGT
Summary of the method: as §1

UniProt E9Q4X7 = biological target: T7, UniProt E9Q4X7
T7 sequence (whole entry): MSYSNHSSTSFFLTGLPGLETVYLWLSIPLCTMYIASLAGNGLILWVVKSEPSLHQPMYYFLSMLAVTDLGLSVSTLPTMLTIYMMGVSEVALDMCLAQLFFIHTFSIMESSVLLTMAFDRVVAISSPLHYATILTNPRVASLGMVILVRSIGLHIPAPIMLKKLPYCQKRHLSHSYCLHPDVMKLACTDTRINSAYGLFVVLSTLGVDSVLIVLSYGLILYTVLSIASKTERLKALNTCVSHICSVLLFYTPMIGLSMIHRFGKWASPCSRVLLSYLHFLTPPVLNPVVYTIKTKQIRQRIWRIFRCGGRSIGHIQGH
Summary of the method: as §1

UniProt E9Q546 = biological target: T8, UniProt E9Q546
T8 sequence (whole entry): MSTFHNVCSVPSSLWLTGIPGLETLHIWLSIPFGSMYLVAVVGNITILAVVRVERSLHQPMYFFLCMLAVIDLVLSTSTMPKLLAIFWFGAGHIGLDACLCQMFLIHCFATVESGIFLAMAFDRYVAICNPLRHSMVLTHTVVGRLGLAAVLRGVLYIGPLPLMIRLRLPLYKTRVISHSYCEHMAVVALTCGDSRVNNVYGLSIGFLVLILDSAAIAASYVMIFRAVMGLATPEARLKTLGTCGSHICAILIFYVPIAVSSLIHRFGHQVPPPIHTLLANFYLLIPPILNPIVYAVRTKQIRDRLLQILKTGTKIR
Summary of the method: as §1

UniProt E9Q6Z7 = biological target: T9, UniProt E9Q6Z7
T9 sequence (whole entry): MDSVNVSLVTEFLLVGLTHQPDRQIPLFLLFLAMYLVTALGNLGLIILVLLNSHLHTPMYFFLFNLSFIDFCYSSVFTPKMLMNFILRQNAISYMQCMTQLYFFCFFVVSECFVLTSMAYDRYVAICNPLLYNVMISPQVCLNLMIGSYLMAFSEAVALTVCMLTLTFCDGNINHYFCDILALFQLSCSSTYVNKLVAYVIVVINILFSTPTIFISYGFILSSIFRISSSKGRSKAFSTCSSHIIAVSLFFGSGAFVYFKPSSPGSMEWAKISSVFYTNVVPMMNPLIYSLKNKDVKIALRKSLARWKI
Summary of the method: as §1

UniProt A2AVB5 = biological target: T10, UniProt A2AVB5
T10 sequence (whole entry): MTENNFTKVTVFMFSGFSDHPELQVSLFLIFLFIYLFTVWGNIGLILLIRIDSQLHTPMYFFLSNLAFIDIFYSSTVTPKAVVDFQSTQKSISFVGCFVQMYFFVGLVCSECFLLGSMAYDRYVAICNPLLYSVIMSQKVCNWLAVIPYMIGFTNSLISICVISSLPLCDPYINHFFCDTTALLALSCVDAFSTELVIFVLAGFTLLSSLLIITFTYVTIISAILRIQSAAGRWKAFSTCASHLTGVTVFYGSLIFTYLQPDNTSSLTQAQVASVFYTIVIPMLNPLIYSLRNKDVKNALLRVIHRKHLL
Summary of the method: as §1

UniProt B2RVX8 = biological target: T11, UniProt B2RVX8
T11 sequence (whole entry): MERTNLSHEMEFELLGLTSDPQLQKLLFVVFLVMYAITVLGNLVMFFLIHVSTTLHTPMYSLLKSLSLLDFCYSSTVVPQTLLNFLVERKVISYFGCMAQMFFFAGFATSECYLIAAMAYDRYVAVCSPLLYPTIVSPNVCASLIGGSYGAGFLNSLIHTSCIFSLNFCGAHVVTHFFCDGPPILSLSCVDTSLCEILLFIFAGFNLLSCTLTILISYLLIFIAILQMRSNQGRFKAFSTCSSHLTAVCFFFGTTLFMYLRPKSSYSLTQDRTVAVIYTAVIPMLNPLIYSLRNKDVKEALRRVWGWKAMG
Summary of the method: as §1

UniProt K7N609 = biological target: T12, UniProt K7N609
T12 sequence (whole entry): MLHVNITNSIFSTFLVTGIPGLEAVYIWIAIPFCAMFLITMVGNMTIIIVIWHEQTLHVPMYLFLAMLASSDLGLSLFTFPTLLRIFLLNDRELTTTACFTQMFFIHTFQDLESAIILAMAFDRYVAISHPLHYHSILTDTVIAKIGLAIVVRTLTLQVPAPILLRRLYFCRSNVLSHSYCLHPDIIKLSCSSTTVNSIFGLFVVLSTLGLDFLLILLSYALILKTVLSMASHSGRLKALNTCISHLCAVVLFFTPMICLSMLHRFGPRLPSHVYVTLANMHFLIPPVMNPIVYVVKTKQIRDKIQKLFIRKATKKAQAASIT
Summary of the method: as §1

UniProt E1BM68 = biological target: T13, UniProt E1BM68
T13 sequence (whole entry): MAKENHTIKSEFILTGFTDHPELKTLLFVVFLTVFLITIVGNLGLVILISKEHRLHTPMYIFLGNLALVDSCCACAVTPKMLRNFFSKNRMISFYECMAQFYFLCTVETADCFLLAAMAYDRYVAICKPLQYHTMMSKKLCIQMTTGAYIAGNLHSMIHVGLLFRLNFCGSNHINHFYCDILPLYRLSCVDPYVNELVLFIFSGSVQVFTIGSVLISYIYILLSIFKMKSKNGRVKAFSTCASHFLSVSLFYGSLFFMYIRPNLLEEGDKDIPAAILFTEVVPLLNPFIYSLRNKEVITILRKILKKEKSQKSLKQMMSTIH
Summary of the method: as §1

UniProt E9QAT7 = biological target: T14, UniProt E9QAT7
T14 sequence (whole entry): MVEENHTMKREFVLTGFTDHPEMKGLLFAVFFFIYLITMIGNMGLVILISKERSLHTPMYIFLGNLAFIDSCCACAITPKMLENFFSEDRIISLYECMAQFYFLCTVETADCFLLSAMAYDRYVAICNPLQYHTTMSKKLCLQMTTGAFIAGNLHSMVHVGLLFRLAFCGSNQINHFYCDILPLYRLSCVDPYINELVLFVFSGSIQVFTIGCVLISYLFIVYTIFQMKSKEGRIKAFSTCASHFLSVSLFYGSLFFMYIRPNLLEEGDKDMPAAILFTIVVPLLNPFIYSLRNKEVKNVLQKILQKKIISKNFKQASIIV
Summary of the method: as §1

Row | SMILES | odorant receptor agonist call (UniProt A2ATE5) | odorant receptor agonist call (UniProt A2AVB0) | odorant receptor agonist call (UniProt E9PVX1) | odorant receptor agonist call (UniProt E9PX47) | odorant receptor agonist call (UniProt E9PXN3) | odorant receptor agonist call (UniProt E9PZ66) | odorant receptor agonist call (UniProt E9Q4X7) | odorant receptor agonist call (UniProt E9Q546) | odorant receptor agonist call (UniProt E9Q6Z7) | odorant receptor agonist call (UniProt A2AVB5) | odorant receptor agonist call (UniProt B2RVX8) | odorant receptor agonist call (UniProt K7N609) | odorant receptor agonist call (UniProt E1BM68) | odorant receptor agonist call (UniProt E9QAT7)
1 | O=C([O-])CCCCCCCC(=O)[O-].[H+].[H+] | inactive | inactive | inactive | active | inactive | inactive | inactive | inactive | inactive |  |  |  |  | 
2 | CCCCCCC=CC=O | inactive | inactive | inactive |  |  | inactive | inactive | inactive | inactive |  |  |  |  | 
3 | COc1cc(C(=O)O)ccc1O | inactive | inactive | inactive |  |  | inactive | active | inactive | inactive | inactive | inactive | active |  | 
4 | COc1cnccn1 | inactive | inactive | inactive |  |  | inactive | inactive | inactive | inactive |  |  |  | active | inactive
5 | CCC(C)c1nccnc1OC (stereo unspecified) | inactive | inactive | inactive |  |  | inactive | inactive | inactive | inactive |  |  |  | active | inactive
6 | C=CCOC(=O)CCCCCC | inactive | inactive | inactive |  |  | inactive | inactive | inactive | inactive | inactive | inactive | inactive |  | 
7 | OCCc1ccccc1 | inactive | inactive | inactive |  |  | inactive | inactive | inactive | inactive |  |  |  |  | 
